Legend:
Type in all cases: ADME, organism-based
Conditions in all cases: read-out: Drug uptake
[1] = Plasma concentration in mouse at 30 mg/kg, po after 1 hr; set-up: dose 30 mg/kg, route oral
[2] = Plasma concentration in mouse at 30 mg/kg, ip after 1 hr; set-up: dose 30 mg/kg, route intraperitoneal
How it was run: (§1)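 Mice dosed intraperitoneally at 30 mg/kg in a vehicle of 5% ethanol, 5% Tween-80, 5% PEG400 and 85% PBS. Plasma drug concentration measured at set times after injection.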

[3] = Plasma concentration in mouse at 30 mg/kg, ip after 4 hrs; set-up: dose 30 mg/kg, route intraperitoneal; how it was run: as §1

Row | Structure (SMILES) | concentration at 1 h [1] [nM] | concentration at 1 h [2] [nM] | concentration at 4 h [3] [nM]
1 | O=C(c1ccccc1NCc1ccc2ncccc2c1)c1n[nH]c2ccccc12 | 1800 | 2400 | 
2 | Cc1ccc2c(c1)c(C(=O)c1ccccc1NCc1ccc3ncccc3c1)cn2C | 1800 | 2900 | 1100
